In ChEMBL document CHEMBL1156066 (J Med Chem, 2009):
Converted amounts (≈) assume the structure as drawn. Each block holds one compound with its values, some of them ahead of it.

Key:
[1] = Cytotoxicity against human lung cancer cell; type: cell-based, Cancer cell lines; details: lung cancer cells
[2] = Cytotoxicity against HEK cells; type: cell-based, HEK293; details: human
Hepatocyte [3] = experiment: Cytotoxicity against human hepatocytes up to 200 uM in presence of CYP450 enzymes; type: ADME, cell-based
Method in brief: (§1)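 Hepatocytes in vitro were exposed to concentrations up to 200 μM, with or without expression of each of the four major CYP 450 enzymes.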

Hepatocyte [4] = experiment: Cytotoxicity against human hepatocytes up to 200 uM in absence of CYP450 enzymes; type: ADME, cell-based; method in brief: as §1
Canis familiaris = experiment: Cardiotoxicity in dog assessed as changes in ECG at 200 mg/kg; type: toxicity, organism-based, Canis lupus familiaris; design: dose 200 mg/kg; details: in vivo
Method in brief: (§2)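 Dogs were dosed at 200 mpk, with ECG monitored for drug-related changes and plasma Cmax determined.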

[5] = Cmax in dog at 200 mg/kg; type: ADME, organism-based, Canis lupus familiaris; design: dose 200 mg/kg; details: in vivo; method in brief: as §2
[6] = Cytotoxicity against human hepatic cancer cells; type: cell-based, Cancer cell lines
[7] = Cytotoxicity against human neuronal tumor cells; type: cell-based
[8] = Cytotoxicity against human cervical cancer cells; type: cell-based, Cancer cell lines
[9] = Cytotoxicity against human larynx cancer cells; type: cell-based, Cancer cell lines
[10] = Ratio of plasma concentration in rat at 5 mg/kg, po to EC50 for HIV1 clinical isolates; type: ADME, organism-based; design: dose 5 mg/kg, route oral; details: in vivo
[11] = Ratio of plasma concentration in dog at 5 mg/kg, po to EC50 for HIV1 clinical isolates; type: ADME, organism-based; design: dose 5 mg/kg, route oral; details: in vivo
[12] = Ratio of plasma concentration in monkey at 5 mg/kg, po to EC50 for HIV1 clinical isolates; type: ADME, organism-based; design: dose 5 mg/kg, route oral; details: in vivo
[13] = Aqueous solubility of crystalline form of compound in buffer solution of pH 1.5 at 25 degC; type: physicochemical
[14] = Aqueous solubility of crystalline form of compound in buffer solution of pH 10 at 25 degC; type: physicochemical
[15] = Inhibition of HIV1 JRFL gp120/CD4 interaction in human HeLa67 cells assessed as inhibition of viral entry after 3 days by luciferase reporter gene assay; type: cell-based
Method in brief: (§3)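 HeLa 67 cells (HeLa expressing CD4, CCR5 and CXCR4; DMEM, 10% heat-inactivated FBS, penicillin/streptomycin) were plated at 10^5 cells/well the day before infection. They were then infected with HIV LAI-Δenv-luc pseudotyped with JRFL or LAI envelope, in the presence of 10-step 3-fold DMSO serial dilutions (30 mM stocks), run in duplicate. After 3 days at 37 C, firefly luciferase was read. EC50 was from a one-site fit.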

[16] = Inhibition of HIV1 LAI gp120/CD4 interaction in human HeLa67 cells assessed as inhibition of viral entry after 3 days by luciferase reporter gene assay; type: cell-based; method in brief: as §3
[17] = Metabolic stability in human liver microsomes assessed as half life; type: ADME, Microsome
[18] = Cytotoxicity against human MT2 cells after 3 days by XTT assay; type: cell-based
Method in brief: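 Uninfected MT-2 cells were exposed to 10-step 3-fold serial compound dilutions (30 mM DMSO stocks), run in parallel with the antiviral assay. Cell health was read by XTT after 3 days. CC50 was fitted with the same one-site equation as EC50.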

[19] = Permeability across human Caco-2 cell membrane at pH 6.5; type: ADME, cell-based; details: Caco-2, pH 6.5, read-out: permeability
[20] = Lipophilicity, log D at pH 6.5; type: physicochemical; details: buffer
Method in brief: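 Log D was measured by the octanol/water shake-flask method using phosphate buffered solution, pH 6.5.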

[21] = tested on: Human immunodeficiency virus 1; experiment: Antiviral activity against HIV1 clinical isolates; type: functional, organism-based
Cytochrome P450 3A4 [22] = target: T1, Cytochrome P450 3A4 (Homo sapiens, UniProt P08684); experiment: Inhibition of recombinant CYP3A4 using 7-benzyloxyresorufin as substrate; type: ADME
Cytochrome P450 3A4 [23] = target: T1, Cytochrome P450 3A4; experiment: Inhibition of recombinant CYP3A4 using benzyloxy-4-(trifluoromethyl)coumarin as substrate; type: ADME
Cytochrome P450 2C9 = Cytochrome P450 2C9 (Homo sapiens, UniProt P11712); experiment: Inhibition of recombinant CYP2C9; type: ADME
Cytochrome P450 2D6 = Cytochrome P450 2D6 (Homo sapiens, UniProt P10635); experiment: Inhibition of recombinant CYP2D6; type: ADME
Cytochrome P450 2C19 = Cytochrome P450 2C19 (Homo sapiens, UniProt P33261); experiment: Inhibition of recombinant CYP2C19; type: ADME
Cytochrome P450 1A2 = target: T2, Cytochrome P450 1A2 (Homo sapiens, UniProt P05177); experiment: Inhibition of recombinant CYP1A2; type: ADME
T2 sequence (P05177 whole entry): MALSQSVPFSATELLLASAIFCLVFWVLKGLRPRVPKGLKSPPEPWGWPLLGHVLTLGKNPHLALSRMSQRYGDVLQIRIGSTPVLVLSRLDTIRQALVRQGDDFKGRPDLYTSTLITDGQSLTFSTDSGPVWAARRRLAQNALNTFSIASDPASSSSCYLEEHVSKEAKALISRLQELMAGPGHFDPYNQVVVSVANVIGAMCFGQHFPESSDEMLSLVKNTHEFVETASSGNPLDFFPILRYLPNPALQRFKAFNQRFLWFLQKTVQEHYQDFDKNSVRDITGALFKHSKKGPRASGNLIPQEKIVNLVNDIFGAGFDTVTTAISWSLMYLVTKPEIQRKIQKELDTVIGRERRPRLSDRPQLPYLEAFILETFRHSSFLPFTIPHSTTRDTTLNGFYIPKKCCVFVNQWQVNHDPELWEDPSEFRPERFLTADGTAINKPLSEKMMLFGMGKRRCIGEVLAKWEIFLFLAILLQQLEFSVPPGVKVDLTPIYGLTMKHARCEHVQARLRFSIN

[24] = Aqueous solubility of crystalline form of compound in buffer solution of pH 6.5 at 25 degC; type: physicochemical
Method in brief: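 Solubility of the crystalline solid was measured 24-72 h after adding it to phosphate buffered solution, pH 6.5, at room temperature.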

[25] = target: Voltage-gated inwardly rectifying potassium channel KCNH2 (Homo sapiens, UniProt Q12809); experiment: Inhibition of human ERG by channel flux assay
[26] = Oral bioavailability in monkey at 5 mg/kg; type: ADME, organism-based, Macaca mulatta; details: rhesus monkey, in vivo
Rattus norvegicus = experiment: AUC in rat at 5 mg/kg, po; type: ADME, organism-based, Plasma; design: dose 5 mg/kg, route oral; details: in vivo
[27] = Terminal half life in rat at 5 mg/kg, iv; type: ADME, organism-based; design: dose 5 mg/kg, route intravenous; details: in vivo, read-out: beta t1/2 (converted)
[28] = Oral bioavailability in rat at 5 mg/kg administered as crystalline suspension; type: ADME, organism-based; details: in vivo
[29] = Solubility at pH 1.5; type: physicochemical; details: buffer
[30] = Solubility at pH 4 to 8; type: physicochemical; details: buffer
[31] = Stability at pH 2 after 48 hrs; type: physicochemical; details: buffer, pH 2, 48 h
Method in brief: (§4)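 The compound was held in solution at pH 2 or pH 7 for 48 h at 37 C and then checked for chemical change.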

[32] = Stability at pH 7 after 48 hrs; type: physicochemical; details: buffer, pH 7, 48 h; method in brief: as §4
[33] = Cytotoxicity against human T cell; type: cell-based; details: T cells
[34] = Cytotoxicity against human PBMC; type: cell-based
[35] = Aqueous solubility of crystalline form of compound in buffer solution of pH 2.1 at 25 degC; type: physicochemical
[36] = Aqueous solubility of crystalline form of compound in buffer solution of pH 11 at 25 degC; type: physicochemical
[37] = Oral bioavailability in dog at 5 mg/kg; type: ADME, organism-based, Canis lupus familiaris; details: in vivo

Chain of Cytochrome P450 2D6 (P10635 whole entry): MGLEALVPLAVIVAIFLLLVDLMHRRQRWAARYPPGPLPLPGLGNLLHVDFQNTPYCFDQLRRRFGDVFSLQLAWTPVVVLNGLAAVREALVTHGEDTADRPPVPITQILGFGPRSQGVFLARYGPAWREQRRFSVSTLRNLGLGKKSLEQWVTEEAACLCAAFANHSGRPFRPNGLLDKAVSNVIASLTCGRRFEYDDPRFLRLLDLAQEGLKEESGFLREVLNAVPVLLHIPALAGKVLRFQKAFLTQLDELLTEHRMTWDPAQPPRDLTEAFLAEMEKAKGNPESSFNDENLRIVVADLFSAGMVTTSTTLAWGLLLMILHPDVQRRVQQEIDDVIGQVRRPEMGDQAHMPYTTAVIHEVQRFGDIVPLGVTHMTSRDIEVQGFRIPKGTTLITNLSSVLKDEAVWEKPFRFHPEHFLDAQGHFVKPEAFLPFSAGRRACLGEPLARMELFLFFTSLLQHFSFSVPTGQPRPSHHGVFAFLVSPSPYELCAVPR
T1 sequence (P08684 whole entry): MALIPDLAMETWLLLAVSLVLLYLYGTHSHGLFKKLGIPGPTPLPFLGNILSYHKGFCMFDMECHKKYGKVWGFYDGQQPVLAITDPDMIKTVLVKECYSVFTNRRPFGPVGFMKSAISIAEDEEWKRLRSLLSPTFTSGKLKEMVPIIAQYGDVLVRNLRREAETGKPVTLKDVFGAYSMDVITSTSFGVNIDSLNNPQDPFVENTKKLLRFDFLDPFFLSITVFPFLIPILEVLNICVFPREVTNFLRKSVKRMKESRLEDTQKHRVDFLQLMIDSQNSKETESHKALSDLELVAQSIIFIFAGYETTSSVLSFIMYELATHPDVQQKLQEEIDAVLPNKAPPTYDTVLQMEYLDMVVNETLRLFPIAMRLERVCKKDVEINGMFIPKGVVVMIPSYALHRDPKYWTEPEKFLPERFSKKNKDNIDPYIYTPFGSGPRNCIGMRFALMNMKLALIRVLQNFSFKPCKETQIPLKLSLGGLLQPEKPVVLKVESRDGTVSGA
Chain of Cytochrome P450 2C9 (P11712 whole entry): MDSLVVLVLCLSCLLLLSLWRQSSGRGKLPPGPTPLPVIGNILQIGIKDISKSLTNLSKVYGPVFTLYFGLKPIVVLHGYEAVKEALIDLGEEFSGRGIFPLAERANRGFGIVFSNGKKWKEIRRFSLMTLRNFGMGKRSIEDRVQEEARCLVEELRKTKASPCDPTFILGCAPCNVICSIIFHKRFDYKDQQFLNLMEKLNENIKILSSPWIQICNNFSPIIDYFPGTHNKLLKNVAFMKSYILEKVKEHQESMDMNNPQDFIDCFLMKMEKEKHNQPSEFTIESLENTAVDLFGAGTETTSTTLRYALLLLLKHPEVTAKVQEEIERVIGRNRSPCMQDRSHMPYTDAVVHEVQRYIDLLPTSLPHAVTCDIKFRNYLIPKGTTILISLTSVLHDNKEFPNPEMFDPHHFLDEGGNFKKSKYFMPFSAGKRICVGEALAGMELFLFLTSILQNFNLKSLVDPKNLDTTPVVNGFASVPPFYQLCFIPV
Chain of Cytochrome P450 2C19 (P33261 whole entry): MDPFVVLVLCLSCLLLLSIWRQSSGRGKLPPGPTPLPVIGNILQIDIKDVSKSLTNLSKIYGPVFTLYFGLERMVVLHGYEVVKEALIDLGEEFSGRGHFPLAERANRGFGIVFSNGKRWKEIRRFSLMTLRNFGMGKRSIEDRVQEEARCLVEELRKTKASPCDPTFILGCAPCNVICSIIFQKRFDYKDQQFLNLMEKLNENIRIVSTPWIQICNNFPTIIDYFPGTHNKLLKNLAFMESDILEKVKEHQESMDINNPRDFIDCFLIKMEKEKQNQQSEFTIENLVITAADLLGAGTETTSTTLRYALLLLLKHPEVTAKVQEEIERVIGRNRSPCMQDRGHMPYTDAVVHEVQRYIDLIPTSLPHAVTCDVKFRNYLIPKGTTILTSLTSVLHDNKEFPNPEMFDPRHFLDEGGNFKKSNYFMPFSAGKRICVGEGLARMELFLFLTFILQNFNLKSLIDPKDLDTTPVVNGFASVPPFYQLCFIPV
Chain of Voltage-gated inwardly rectifying potassium channel KCNH2 (Q12809 whole entry): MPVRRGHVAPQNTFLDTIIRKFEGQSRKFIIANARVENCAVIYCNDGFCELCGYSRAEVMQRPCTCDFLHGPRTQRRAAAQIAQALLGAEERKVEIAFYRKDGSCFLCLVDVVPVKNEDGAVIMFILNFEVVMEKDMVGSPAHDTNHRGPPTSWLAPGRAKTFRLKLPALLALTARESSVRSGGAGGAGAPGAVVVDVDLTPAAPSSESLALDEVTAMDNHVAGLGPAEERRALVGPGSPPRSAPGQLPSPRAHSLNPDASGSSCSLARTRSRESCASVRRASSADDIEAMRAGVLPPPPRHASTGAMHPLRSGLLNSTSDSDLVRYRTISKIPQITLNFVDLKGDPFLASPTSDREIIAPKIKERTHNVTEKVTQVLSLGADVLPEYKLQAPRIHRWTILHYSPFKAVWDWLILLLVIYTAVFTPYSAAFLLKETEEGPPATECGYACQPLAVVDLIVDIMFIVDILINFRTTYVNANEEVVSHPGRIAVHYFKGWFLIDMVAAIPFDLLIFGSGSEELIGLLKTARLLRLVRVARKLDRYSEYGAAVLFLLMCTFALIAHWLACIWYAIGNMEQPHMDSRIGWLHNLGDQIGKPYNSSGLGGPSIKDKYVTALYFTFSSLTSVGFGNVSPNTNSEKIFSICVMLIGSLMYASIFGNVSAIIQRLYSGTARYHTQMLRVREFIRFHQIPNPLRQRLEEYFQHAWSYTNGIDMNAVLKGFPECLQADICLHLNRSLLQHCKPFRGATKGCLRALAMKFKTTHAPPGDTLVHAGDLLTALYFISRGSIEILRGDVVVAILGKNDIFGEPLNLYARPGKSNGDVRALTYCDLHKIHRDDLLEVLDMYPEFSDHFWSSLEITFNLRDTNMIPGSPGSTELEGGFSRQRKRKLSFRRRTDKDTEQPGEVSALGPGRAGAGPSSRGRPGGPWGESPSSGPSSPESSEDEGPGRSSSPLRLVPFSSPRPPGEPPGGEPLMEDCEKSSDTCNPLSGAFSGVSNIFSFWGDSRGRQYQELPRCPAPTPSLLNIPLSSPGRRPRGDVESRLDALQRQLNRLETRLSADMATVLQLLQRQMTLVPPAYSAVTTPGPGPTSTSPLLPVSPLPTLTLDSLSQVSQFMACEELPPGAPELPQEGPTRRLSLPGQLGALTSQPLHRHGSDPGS

Cmax [5]: 33 µM | Ratio [10]: 18 | Ratio [11]: 18 | Ratio [12]: 18 | solubility [13]: 0.9 mg/mL (≈ 2130 µM) | solubility [14]: 0.25 mg/mL (≈ 592 µM) | EC50 [15]: 0.00088 µM | EC50 [16]: 0.00115 µM | half-life [17]: > 100 min | Papp [19]: 178 nm/s | logD [20]: 1.5 | EC50 [21]: 0.0365 µM | IC50 (Cytochrome P450 3A4 [22]): > 40 µM | IC50 (Cytochrome P450 3A4 [23]): > 40 µM | IC50 (Cytochrome P450 2C9): 30 µM | IC50 (Cytochrome P450 2D6): > 40 µM | IC50 (Cytochrome P450 2C19): > 40 µM | IC50 (Cytochrome P450 1A2): > 40 µM | solubility [24]: 0.04 mg/mL (≈ 94.7 µM) | bioavailability [26]: 60% | AUC (Rattus norvegicus): 6.3 µg/h/mL | half-life [27]: 144 min | bioavailability [28]: 55% | solubility [29]: 0.9 mg/mL (≈ 2130 µM) | solubility [30]: 0.04 mg/mL (≈ 94.7 µM) | Stability [31]: Stable | Stability [32]: Stable
Compound: COc1ncc(OC)c2c(C(=O)C(=O)N3CCN(C(=O)c4ccccc4)CC3)c[nH]c12
CC50 [1]: ≥ 120 µM | CC50 [2]: ≥ 120 µM | Activity (Hepatocyte [3]): Non-toxic | Activity (Hepatocyte [4]): Non-toxic | Activity (Canis familiaris): Non-toxic | CC50 [6]: ≥ 120 µM | CC50 [7]: ≥ 120 µM | CC50 [8]: ≥ 120 µM | CC50 [9]: ≥ 120 µM | CC50 at 72 h [18]: > 300 µM | IC50 [25]: > 80 µM | CC50 [33]: ≥ 120 µM | CC50 [34]: ≥ 120 µM

solubility [35]: 1.3 mg/mL (≈ 3200 µM) | solubility [36]: 3.3 mg/mL (≈ 8120 µM) | EC50 [15]: 0.00147 µM | EC50 [16]: 0.00268 µM | half-life [17]: 37 min | Papp [19]: 51 nm/s | logD [20]: 1.6 | EC50 [21]: 0.0615 µM | IC50 (Cytochrome P450 2D6): 9.7 µM | solubility [24]: 0.2 mg/mL (≈ 492 µM) | bioavailability [37]: 77% | bioavailability [26]: 24% | AUC (Rattus norvegicus): 0.5 µg/h/mL | half-life [27]: 18 min
Compound: COc1ccnc2[nH]cc(C(=O)C(=O)N3CCN(C(=O)c4ccccc4)C[C@H]3C)c12
CC50 at 72 h [18]: > 300 µM

EC50 [15]: 0.0017 µM | half-life [17]: 49.5 min | Papp [19]: 168 nm/s | logD [20]: 1.8 | IC50 (Cytochrome P450 3A4 [22]): > 40 µM | IC50 (Cytochrome P450 3A4 [23]): > 40 µM | IC50 (Cytochrome P450 2C9): 7.9 µM | IC50 (Cytochrome P450 2D6): 17 µM | IC50 (Cytochrome P450 2C19): 10 µM | IC50 (Cytochrome P450 1A2): > 40 µM | solubility [24]: 0.936 mg/mL (≈ 2490 µM)
Compound: C[C@@H]1CN(C(=O)c2ccccc2)CCN1C(=O)C(=O)c1c[nH]c2ncccc12
CC50 at 72 h [18]: 280 µM | IC50 [25]: > 80 µM
